Screening results (PubChem BioAssay)
Ecoli rRNA inh: reduced GFP signal of wild-type E. coli, primary screen, bacterial rRNA inhibitor project, GFP/RFP fluorescence, OD600, single point; E. coli WT GFP vs humanized-ribosome RFP mutants, 24 h; active compounds read low; DMSO median 0, no signal -100; GFP signal change (wild-type ribosome), % (concentration not given with the values); hit rate 1.6% among 350,000;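 active = significant combined selectivity score with lowered wild-type GFP, culture density cut under 30%, mutant RFP and density less affected; inactive = any of these conditions unmet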
SIRT5 block: SIRT5 desuccinylase inhibitors, primary screen, biochemical, fluorescence imaging, single point, set 5; NAD-dependent protein deacylase sirtuin-5, mitochondrial (Homo sapiens), Q9NXA8; Purified SirT5, succinyl-peptide AMC, trypsin-coupled fluorescence; inhibition, % at 15 µM; hit rate 1.1% among 330,000; AID 652115, 2013; in the data active = inhibition above about 15%
Target sequence (Q9NXA8 whole entry, looked up): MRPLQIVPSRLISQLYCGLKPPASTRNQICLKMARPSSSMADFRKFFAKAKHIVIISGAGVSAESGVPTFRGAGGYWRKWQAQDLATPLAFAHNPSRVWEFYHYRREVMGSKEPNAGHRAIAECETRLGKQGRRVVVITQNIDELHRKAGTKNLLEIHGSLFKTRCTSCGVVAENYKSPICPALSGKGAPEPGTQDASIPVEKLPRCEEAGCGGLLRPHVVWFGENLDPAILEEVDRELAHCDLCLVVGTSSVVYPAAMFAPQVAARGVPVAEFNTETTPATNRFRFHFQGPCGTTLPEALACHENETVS
ERAP1 HTS inh: human ERAP1 aminopeptidase inhibitors, primary screen, biochemical, single point, plate reader; inhibition, % at 10.7 µM; AID 652197, 2013; hit rate 0.15% among 340,000; recombinant ERAP1, Leu-AMC fluorescence, 60 min; Endoplasmic reticulum aminopeptidase 1 (Homo sapiens), Q9NZ08;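 active = mean replicate inhibition of at least 30%, or all replicates individually reaching that 30% level; inactive = mean below 30% and not every replicate reaching it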
S100A4 MyoIIA: inhibitors of S100A4-myosin IIA peptide binding, primary screen, biochemical, fluorescence polarization, TAMRA-MyoIIA peptide; hit rate 0.14% among 360,000; inhibition, % at 10.7 µM;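 active = mean inhibition of at least 70% across replicates, with every replicate also reaching that level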
Target sequence (P26447 whole entry, looked up): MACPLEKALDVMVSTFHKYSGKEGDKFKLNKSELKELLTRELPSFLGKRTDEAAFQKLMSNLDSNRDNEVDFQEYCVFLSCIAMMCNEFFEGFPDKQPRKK
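Test system: S100A4 monomer protein. Medium: HEPES buffer with Ca2+, pH 7.2. Reagent: fluorescent myosin IIA peptide, 5 nM. Compound dosing: single-point compound testing. Timing: 5 min between mix addition and reading. Benchmarks: DMSO neutral and TFP positive wells.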
CFTR F508del cor: F508del CFTR correction, initial screen, CFBE line, single point. activity (quench increase), % at 7.58 µM. AID 720511, 2013. CFBE cells, YFP halide quenching; stimulated with forskolin plus potentiator P3; % fluorescence drop versus neutral controls. hit rate 0.36% among 350,000;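 active = mean added fluorescence quench of at least 8% versus neutral control, with both replicates also reaching 8%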;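 note: cells transiently co-express mutant CFTR-F508del with the halide-sensitive YFP; corrector assay measuring rescue of mutant channel to the surface after 24 h compound exposure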
Numbers stand for hits; 0 = inactive; - = no result given. Rows were chosen to be rich in hits. Some 3.1% of all compounds tested hit in one or more screens of this group.

SMILES	Ecoli rRNA inh	SIRT5 block	ERAP1 HTS inh	S100A4 MyoIIA	CFTR F508del cor
COc1ccc(-c2ccc3c(c2)O[C@@H](CN(C)C)[C@H](C)CN([C@@H](C)CO)S3(=O)=O)cc1	0	0	0	0	0
N#Cc1ccccc1OCC(=O)OCC(=O)c1ccc2c(c1)NC(=O)CO2	-	0	36	0	-
O=C(COc1ccccc1F)NNC(=O)c1cccc(-n2cccc2)c1	-43.5	0	0	0	0
O=C(N[C@@H](Cc1ccccc1)C(=O)NC1CC1)c1ccc(Cl)cc1	0	25	0	0	0
COCC(=O)N(C)C[C@H]1Oc2ncc(-c3ccc(C)cc3)cc2C(=O)N([C@H](C)CO)C[C@@H]1C	0	0	0	0	0
O=C(NCCCCc1ccccc1)c1cccc(NC(=O)C2CCCCC2)c1	-30.4	0	0	0	0
O=C(C[C@H]1CC[C@@H]2[C@H](COC[C@@H](O)CN2Cc2ccc(F)cc2)O1)NCc1ccncn1	0	0	0	0	0
CC(C)NC(=O)N(C)C[C@H]1OCCCC[C@@H](C)Oc2ccc(N(C)C)cc2C(=O)N([C@@H](C)CO)C[C@H]1C	0	0	0	0	0
COc1ccc(NC(=O)c2nc(C)c(C3(C)CC(c4ccccc4)=NO3)s2)cc1 (stereo not given)	0	-	0	0	14
O=C(CC(c1ccccc1)(c1ccccc1)c1ccccc1)N[C@@H](Cc1ccccc1)C(=O)O	0	0	0	0	0
N#Cc1c(NC(=O)c2cccc(S(=O)(=O)Nc3ccc(C(=O)O)cc3)c2)sc2c1CCCC2	-24	0	43	0	0
O=C(C[C@@H]1C[C@@H]2c3cc(NS(=O)(=O)c4ccc(F)cc4)ccc3O[C@@H]2[C@@H](CO)O1)NCc1ccccc1F	0	0	0	0	0
C[C@@H]1CN([C@@H](C)CO)C(=O)c2cc(C3=CCCCC3)cnc2O[C@@H]1CN(C)C(=O)c1ccccc1	0	0	0	0	0
CCn1c(C)nc2cc(C(=O)N/N=C/c3ccc(OC)c(O)c3)ccc21	-23	0	0	0	-
COc1cccc(-c2ccc3n(c2=O)C[C@H]2[C@H](CO)[C@@H](C(=O)N(C)C)[C@@H]3N2CC2CC2)c1	0	0	0	0	0
C[n+]1cccc(C(=O)NCC2CCCO2)c1 (stereo not given)	0	-	98.9	0	0
O=C1NC(=Nc2ccc(O)cc2)S/C1=C/c1ccco1	0	0	0	0	11
Cc1cccc(S(=O)(=O)N2CCCCN3[C@H](CO)[C@H](c4ccc(C#CC(C)C)cc4)[C@H]3C2)c1	-27	0	0	0	0
c1ccc(CNc2c3ccccc3nc3ccccc23)cc1	0	0	0	0	11
CCc1ccc(NC(=S)Nc2ccc3cn[nH]c3c2)cc1	-21	0	0	0	0
CSc1ncc(Cl)c(C(=O)Nc2ccccc2C)n1	0	0	0	0	0
CCOC(=O)Cc1csc(NC(=O)c2cc(C)cc(C)c2)n1	-25.2	15.9	0	0	0
Cc1ccc(S(=O)(=O)N2CCOCC2)cc1C(=O)Nc1ccc(C(N)=O)cc1	0	0	0	0	0
Cc1cc(S(=O)(=O)N2CCN=C2c2ccccc2)c(C)cc1Cl	0	20.9	0	0	-
O=C(C[C@H]1C=C[C@@H](NC(=O)Nc2ccc(C(F)(F)F)cc2)[C@H](CO)O1)NCc1ccccn1	0	0	0	0	0
SMILES	Ecoli rRNA inh	SIRT5 block	ERAP1 HTS inh	S100A4 MyoIIA	CFTR F508del cor
Cc1ccc2nc(NNC(=O)c3ccc(S(=O)(=O)N4CCc5ccccc5C4)cc3)sc2c1	0	0	0	0	8.3
CC1(Cc2ccc(Cl)c(Cl)c2)C(=O)Nc2c(Cl)ccc(Cl)c21 (stereo not given)	0	0	0	0	0
O=C(COC(=O)c1cccc(F)c1)NC(=O)NC1CCCC1	0	0	0	0	0
CO[C@H]1CN(C)C(=O)c2cc(NC(=O)c3ccccc3F)ccc2OC[C@@H](C)NC[C@@H]1C	0	25.7	0	0	0
CC(=O)Nc1ccc(/C(C)=N/NC(=O)c2ccc(COc3ccccc3Cl)o2)cc1	-30	0	-	0	0
CNC[C@H]1OCCCC[C@@H](C)Oc2ccc(NC(=O)C3CCCCC3)cc2C(=O)N([C@@H](C)CO)C[C@@H]1C	0	0	0	96.9	0
Cc1cccc(NC(=O)c2ccc(-c3ccccc3[N+](=O)[O-])o2)c1	-32.0	0	0	0	0
CC(C)CC#Cc1cnc2c(c1)C(=O)N([C@H](C)CO)C[C@H](C)[C@H](CN(C)Cc1ccc3c(c1)OCO3)O2	0	0	0	0	0
CCCCCCCCCCCCCCCC[n+]1ccc(/C=N/O)cc1	-37	0	0	0	-
COC(=O)c1sc(-c2ccc(C(C)(C)C)cc2)cc1NC(=O)COCC(=O)O	0	0	-	0	0
COCC(=O)N(C)C[C@H]1Oc2cc(-c3ccccc3F)ccc2S(=O)(=O)N([C@@H](C)CO)C[C@@H]1C	0	0	0	0	0
O=C(c1cccnc1)N1CC[C@@H]2[C@H](CO)Nc3ccc(C4=CCCCC4)cc3[C@@H]21	0	0	0	0	8.1
C[C@@H]1CN([C@@H](C)CO)C(=O)c2cc(NS(=O)(=O)c3ccc(F)cc3)ccc2O[C@@H](C)CCCCO[C@@H]1CN(C)Cc1ccc(C(F)(F)F)cc1	0	0	0	0	0
Cc1cc(C)c2sc(C)[n+](CCCS(=O)(=O)[O-])c2c1	0	0	97	0	0
O=C(C[C@H]1CC[C@@H](NC(=O)CC2CC2)[C@H](CO)O1)NCc1ccc(Cl)cc1	0	0	0	0	0
O=C(O)c1cc(Cl)ccc1-c1ccc(/C=C/c2cc(C(F)(F)F)[nH]c(=O)n2)o1	0	20	0	0	0
CCCNC(=O)N1CC2(C1)CN(C(=O)NC(C)C)[C@H](CO)c1c2c2ccc(OC)cc2n1C	0	-	-	-	0
CCn1cnc2c1c(=O)n(CC(=O)NCc1ccccc1)c(=O)n2Cc1ccccc1	0	0	0	0	0
CCCN1[C@@H]2c3ccc(C4=CCCC4)c(=O)n3C[C@@H]2[C@@H](CO)[C@@H]1C(=O)NCC	0	18	0	0	0
O=C(N[C@H]1CC[C@H](CCNS(=O)(=O)Cc2ccccc2)O[C@H]1CO)c1ccc2c(c1)OCO2	0	0	0	0	0
O=[N+]([O-])c1ccc(C[n+]2cc(-c3ccc(Cl)c(Cl)c3)n3c2CCCCC3)cc1	-49	0	0	0	0
O=C(CCCN1C(=O)/C(=C/c2ccco2)SC1=S)Nc1cccc(C(=O)O)c1	0	41.5	31.7	0	0
O=[N+]([O-])c1cccc(-c2ccc(CN3CCN(c4ccccc4)CC3)o2)c1	0	0	0	0	0
CC(C)C(=O)Nc1cc(S(=O)(=O)Nc2ccc(Cl)cc2)ccc1Cl	0	0	0	0	-
